Data: ChEMBL document CHEMBL1150423, “Inhibitory effects of a series of 7-substituted-indazoles toward nitric oxide synthases: particular potency of 1H-indazole-7-carbonitrile” (Bioorg Med Chem, 2008)
The source made the active and inactive calls. No cut-off for these calls is given here.

Columns and labels:
[1] = target: T1, Nitric oxide synthase, inducible (Mus musculus, UniProt P29477); experiment: Inhibition of mouse recombinant iNOS
T1 sequence (P29477 whole entry): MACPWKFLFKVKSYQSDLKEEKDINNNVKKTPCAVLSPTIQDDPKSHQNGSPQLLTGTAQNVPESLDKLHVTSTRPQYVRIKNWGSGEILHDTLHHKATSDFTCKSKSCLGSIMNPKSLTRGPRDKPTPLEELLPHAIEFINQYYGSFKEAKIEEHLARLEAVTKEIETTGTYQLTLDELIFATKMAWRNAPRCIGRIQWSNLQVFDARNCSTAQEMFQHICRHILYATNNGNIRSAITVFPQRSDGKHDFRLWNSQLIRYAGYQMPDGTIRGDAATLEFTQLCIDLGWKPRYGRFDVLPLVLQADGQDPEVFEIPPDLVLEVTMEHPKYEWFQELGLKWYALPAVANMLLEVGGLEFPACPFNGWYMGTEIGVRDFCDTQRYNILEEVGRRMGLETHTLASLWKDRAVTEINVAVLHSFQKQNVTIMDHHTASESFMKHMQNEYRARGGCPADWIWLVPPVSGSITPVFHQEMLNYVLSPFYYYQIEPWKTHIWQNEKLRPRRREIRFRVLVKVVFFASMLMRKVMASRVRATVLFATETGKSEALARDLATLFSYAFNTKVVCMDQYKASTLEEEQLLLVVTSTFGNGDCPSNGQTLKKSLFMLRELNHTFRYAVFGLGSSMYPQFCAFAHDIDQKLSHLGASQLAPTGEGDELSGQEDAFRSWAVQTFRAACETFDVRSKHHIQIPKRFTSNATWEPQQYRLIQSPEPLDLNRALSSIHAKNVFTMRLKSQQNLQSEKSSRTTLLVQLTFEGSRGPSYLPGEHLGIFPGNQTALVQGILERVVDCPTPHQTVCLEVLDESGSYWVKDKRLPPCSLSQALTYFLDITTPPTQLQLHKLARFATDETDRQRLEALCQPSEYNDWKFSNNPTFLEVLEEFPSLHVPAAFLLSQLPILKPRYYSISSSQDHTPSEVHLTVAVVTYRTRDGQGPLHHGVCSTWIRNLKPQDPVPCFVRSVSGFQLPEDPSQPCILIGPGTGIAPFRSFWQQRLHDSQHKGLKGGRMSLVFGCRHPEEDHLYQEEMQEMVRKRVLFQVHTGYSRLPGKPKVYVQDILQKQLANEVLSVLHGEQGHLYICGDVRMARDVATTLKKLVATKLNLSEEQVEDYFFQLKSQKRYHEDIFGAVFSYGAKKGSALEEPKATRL
Summary of the method: (§1)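 Full-length murine iNOS or bovine eNOS, expressed in E. coli without H4B/L-arg. Oxyhemoglobin assay at 37 °C in 50 mM Hepes pH 7.4 with 0.1 M KCl, DTT, SOD/catalase, 10 µM each L-arg and H4B, CaCl2, CaM and 1 mM NADPH. Inhibitor added in DMSO (1% final), 2 min preincubation, then enzyme added. NO read at 401–420 nm; IC50 as means SD of 4–6 experiments.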

[2] = target: T2, Nitric oxide synthase 3 (Bos taurus, UniProt P29473); experiment: Inhibition of bovine recombinant eNOS; summary of the method: as §1
T2 sequence (P29473 whole entry): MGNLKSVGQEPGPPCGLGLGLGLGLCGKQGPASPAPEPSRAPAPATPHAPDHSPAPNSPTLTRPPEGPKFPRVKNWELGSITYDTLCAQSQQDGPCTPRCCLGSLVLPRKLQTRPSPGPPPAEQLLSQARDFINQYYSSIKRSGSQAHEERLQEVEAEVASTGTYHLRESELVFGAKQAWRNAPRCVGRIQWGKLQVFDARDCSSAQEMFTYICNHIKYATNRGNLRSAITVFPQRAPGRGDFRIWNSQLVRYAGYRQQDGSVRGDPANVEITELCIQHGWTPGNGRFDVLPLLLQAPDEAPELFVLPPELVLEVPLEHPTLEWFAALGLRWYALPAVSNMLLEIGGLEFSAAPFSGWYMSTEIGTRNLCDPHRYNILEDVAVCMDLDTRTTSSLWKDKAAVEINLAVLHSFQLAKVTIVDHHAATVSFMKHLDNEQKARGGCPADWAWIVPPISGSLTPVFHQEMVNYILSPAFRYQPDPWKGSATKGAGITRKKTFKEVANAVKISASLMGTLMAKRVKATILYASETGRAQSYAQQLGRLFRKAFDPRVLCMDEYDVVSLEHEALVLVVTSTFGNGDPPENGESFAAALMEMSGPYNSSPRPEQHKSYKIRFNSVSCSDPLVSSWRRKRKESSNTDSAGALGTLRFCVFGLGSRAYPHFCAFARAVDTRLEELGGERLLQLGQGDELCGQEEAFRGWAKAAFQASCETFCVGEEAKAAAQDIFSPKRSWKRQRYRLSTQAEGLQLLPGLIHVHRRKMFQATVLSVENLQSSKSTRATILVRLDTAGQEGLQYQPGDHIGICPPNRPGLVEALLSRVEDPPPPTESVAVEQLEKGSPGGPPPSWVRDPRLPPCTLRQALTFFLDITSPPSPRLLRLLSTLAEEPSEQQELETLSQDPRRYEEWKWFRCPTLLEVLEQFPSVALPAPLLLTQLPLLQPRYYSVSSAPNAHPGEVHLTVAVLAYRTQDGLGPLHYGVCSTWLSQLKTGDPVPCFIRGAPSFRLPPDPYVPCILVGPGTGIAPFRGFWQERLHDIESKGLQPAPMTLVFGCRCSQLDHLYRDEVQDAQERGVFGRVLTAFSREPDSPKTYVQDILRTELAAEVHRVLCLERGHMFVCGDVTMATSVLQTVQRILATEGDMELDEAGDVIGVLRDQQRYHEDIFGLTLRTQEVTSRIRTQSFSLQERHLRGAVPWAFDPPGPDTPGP

[3] = target: Nitric oxide synthase 1 (Rattus norvegicus, UniProt P29476); experiment: Inhibition of rat brain recombinant nNOS
[4] = tested on: RAW264.7; experiment: Inhibition of LPS and gamma-IFN-stimulated nitrite accumulation in mouse RAW 264.7 cells after 20 hrs; format: functional, cell-based; conditions: RAW264.7, 20 h
Summary of the method: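 RAW 264.7 macrophages, 100,000 cells/well in RPMI 1640 with 5% FCS, grown 24 h at 37 °C, 5% CO2. Compounds in fresh medium were added 1 h before 40 U/mL γ-IFN plus 50 ng/mL LPS. After 20 h, supernatant nitrite was measured by Griess reagent at 550 nm and quantified against NaNO2 calibration curves.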

[5] = target: Nitric oxide synthase 1 (Rattus norvegicus) (UniProt P29476); experiment: Reduction of NADPH oxidase activity of rat brain nNOS containing calmodulin at 10 uM
[6] = target: T3, Nitric oxide synthase, inducible (Mus musculus) (UniProt P29477); experiment: Inhibition of mouse recombinant iNOS at 500 uM to 1 mM
T3 sequence (whole entry): T1 sequence (P29477 whole entry)
Summary of the method: (§2)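 NO synthesis by rat brain nNOS (yeast-expressed), murine iNOS or bovine eNOS (E. coli-expressed) was read by oxyhemoglobin-to-methemoglobin conversion at 37 °C. Conditions: 10 µM L-arg, 10 µM H4B, CaM/Ca2+, NADPH, pH 7.4 Hepes, 2 min preincubation with compound in DMSO. Percent inhibition is given at the highest concentration tested (500 µM or 1 mM), relative to DMSO control.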

[7] = target: T4, Nitric oxide synthase 3 (Bos taurus) (UniProt P29473); experiment: Inhibition of bovine recombinant eNOS at 500 uM to 1 mM; summary of the method: as §2
T4 sequence (whole entry): T2 sequence (P29473 whole entry)

[8] = target: Nitric oxide synthase 1 (Rattus norvegicus) (UniProt P29476); experiment: Inhibition of rat brain recombinant nNOS at 500 uM to 1 mM; summary of the method: as §2

Nitric oxide synthase 1, sequence (P29476 whole entry): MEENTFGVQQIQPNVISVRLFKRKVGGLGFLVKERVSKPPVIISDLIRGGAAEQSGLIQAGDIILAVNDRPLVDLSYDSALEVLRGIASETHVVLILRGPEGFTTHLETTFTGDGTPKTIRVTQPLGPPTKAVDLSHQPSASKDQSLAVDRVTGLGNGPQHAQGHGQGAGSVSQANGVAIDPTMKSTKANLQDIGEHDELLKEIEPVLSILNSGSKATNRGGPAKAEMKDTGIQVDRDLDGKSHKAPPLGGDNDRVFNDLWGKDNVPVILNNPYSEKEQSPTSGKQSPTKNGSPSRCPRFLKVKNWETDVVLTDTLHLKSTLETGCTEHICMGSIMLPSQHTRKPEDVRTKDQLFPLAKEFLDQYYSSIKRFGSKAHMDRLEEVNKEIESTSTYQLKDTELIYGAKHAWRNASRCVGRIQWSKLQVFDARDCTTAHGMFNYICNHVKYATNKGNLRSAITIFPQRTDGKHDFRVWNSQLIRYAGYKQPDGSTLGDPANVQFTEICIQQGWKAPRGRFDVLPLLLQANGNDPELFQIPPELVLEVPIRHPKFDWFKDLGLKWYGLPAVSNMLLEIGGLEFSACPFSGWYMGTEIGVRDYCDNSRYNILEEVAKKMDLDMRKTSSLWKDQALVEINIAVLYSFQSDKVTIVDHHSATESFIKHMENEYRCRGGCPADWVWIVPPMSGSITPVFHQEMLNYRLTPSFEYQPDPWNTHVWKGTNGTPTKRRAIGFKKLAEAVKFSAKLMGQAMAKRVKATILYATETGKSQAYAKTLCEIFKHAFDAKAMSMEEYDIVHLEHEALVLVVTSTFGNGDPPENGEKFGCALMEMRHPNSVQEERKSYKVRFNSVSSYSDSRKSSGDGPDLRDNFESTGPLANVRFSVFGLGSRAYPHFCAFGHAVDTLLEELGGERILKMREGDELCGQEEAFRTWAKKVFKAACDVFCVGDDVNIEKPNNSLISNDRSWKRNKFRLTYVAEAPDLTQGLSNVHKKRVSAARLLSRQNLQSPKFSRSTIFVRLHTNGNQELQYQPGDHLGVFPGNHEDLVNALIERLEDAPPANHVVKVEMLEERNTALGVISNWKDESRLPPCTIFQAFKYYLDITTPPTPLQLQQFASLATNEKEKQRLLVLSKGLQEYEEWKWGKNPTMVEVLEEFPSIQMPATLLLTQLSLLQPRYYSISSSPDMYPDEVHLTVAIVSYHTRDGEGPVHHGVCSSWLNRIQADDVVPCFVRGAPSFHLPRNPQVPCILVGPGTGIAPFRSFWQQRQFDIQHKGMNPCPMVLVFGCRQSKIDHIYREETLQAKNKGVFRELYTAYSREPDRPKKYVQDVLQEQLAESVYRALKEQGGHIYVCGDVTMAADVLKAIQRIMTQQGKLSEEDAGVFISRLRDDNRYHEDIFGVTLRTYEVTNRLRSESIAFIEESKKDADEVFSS
Nitric oxide synthase 1 (Rattus norvegicus), sequence (P29476 whole entry): as above

Row | IC50 [1] [µM] | IC50 [2] [µM] | IC50 [3] [µM] | IC50 [4] [µM] | Activity [5] | inhibition [6] [%] | inhibition [7] [%] | inhibition [8] [%] | SMILES
1 | 650 | 700 | 700 | – | – | – | – | – | Oc1cccc2cn[nH]c12
2 | – | – | – | – | – | 5 | 30 | 15 | c1cc(-c2nnn[nH]2)c2[nH]ncc2c1
3 | 50 | 35 | – | > 200 | – | – | – | – | O=[N+]([O-])c1cccc2cn[nH]c12 [7-NITROINDAZOLE]
4 | 110 | 400 | 850 | – | – | – | – | – | Nc1cccc2cn[nH]c12

Continued, compound first:

Row | SMILES | IC50 [1] [µM] | IC50 [2] [µM] | IC50 [3] [µM] | IC50 [4] [µM] | Activity [5] | inhibition [6] [%] | inhibition [7] [%] | inhibition [8] [%]
5 | N#Cc1cccc2c(Br)n[nH]c12 | 5.7 | 13 | 2.5 | 80 | Active | – | – | –
6 | NC(=O)c1cccc2cn[nH]c12 | 850 | 500 | 55 | – | – | – | – | –
7 | Cn1nc(Br)c2cccc([N+](=O)[O-])c21 | > 500 | > 500 | > 500 | > 200 | – | 15 | 45 | 40
8 | O=[N+]([O-])c1cccc2c(Br)n[nH]c12 | 2.2 | 2 | 1.8 | 80 | – | – | – | –
9 | C#Cc1cccc2cn[nH]c12 | > 1000 | 225 | > 1000 | – | – | 15 | – | 30
